T cell HTS = modulates CD8 T cell binding to vesicles | response (vesicle binding), % at 7 µM | 330,000 tested, 0.068% active | 2C CD8+ T cell-vesicle binding, flow cytometry; hits give low values | AID 2052;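 active means response, share of CD8 T cells binding vesicles, and their 90th percentile fluorescence all below set limits, cut at about 80% in these data, passing the limit was not always enough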;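 further: values below 100% mean blocked vesicle binding to the CD8+ T cells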
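Incubation: binding step 1.5 h, 37 °C, antibody labelling 20 min, ice; system: murine 2C transgenic CD8+ T lymphocytes; technique: cytometric PE anti-B7-1 and Alexa647 anti-CD8 signals after 1% paraformaldehyde fixation; also added: QL9-charged Drosophila Ld/ICAM-1/B7-1 vesicles; control set: naked versus QL9-loaded vesicles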
DSG3 Ab inh = human desmoglein-3 autoantibody binding inhibition; DSG3-coupled beads, scFv-anti-DSG3-GFP binding, flow cytometry; hits give low values; binding (percent of control), % at 10 µM; 310,000 tested, 0.48% active; AID 588358;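 active means binding more than 3 SD below its plate's average and above zero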;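 further: hits lower antibody fragment binding to DSG3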
Target sequence (P32926 whole entry, looked up, the tested form may be a part): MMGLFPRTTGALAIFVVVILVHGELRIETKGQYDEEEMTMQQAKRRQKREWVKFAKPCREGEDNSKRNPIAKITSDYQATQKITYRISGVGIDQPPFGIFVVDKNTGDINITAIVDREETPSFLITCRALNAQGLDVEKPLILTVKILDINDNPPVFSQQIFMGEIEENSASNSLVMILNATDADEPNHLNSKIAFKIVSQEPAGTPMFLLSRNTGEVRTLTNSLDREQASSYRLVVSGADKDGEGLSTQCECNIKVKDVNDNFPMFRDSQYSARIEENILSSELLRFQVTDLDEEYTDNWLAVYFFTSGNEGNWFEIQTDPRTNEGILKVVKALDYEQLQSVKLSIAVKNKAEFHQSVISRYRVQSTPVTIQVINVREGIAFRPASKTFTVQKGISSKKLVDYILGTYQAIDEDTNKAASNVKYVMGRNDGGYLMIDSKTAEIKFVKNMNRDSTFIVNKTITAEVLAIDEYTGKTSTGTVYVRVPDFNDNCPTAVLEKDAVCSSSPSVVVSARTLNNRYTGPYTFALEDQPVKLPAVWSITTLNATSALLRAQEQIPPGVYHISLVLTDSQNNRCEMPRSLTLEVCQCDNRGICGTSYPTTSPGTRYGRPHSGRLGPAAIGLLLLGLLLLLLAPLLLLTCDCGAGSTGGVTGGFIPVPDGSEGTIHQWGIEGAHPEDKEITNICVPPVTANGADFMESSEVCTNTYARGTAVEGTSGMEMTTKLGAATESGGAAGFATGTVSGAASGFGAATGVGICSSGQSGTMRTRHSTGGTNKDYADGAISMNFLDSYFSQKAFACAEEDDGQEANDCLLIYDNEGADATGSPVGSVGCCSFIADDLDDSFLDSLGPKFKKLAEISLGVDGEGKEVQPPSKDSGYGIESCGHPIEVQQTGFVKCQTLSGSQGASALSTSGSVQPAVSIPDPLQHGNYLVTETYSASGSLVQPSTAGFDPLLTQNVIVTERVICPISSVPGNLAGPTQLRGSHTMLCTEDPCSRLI
GPR7 antagonist = blocks human GPR7 receptor signaling; GPR7-expressing cells, fluorescence antagonist assay; 290,000 tested, 1.1% active; AID 1861; inhibition, % at 4.4 µM; in the data active means inhibition above about 16%, passing the limit was not always enough;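 further: cells stimulated with the agonist NPW; 0% = agonist with vehicle and 100% = vehicle without agonist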
pCIP destab = lowers stability of the mouse p/CIP coactivator protein; F442A p/CIP-EGFP cells, EGFP fluorescence, 16 h; Q05BA5; 290,000 tested, 0.01% active; decrease of EGFP signal, % at 10 µM;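 active means EGFP signal decrease of at least 30% at 10 µM or well 3 SD below plate mean, unless failing retest; inactive means the rest, including hits failing retest or dose response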
CHT inh = inhibitors of human choline transporter CHT; Q9GZV3; CHT-expressing cells, membrane potential dye, choline response; hits give low values; B-score at 10 µM; 310,000 tested, 0.86% active; AID 488975;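 active means B-score over 3 SD under the library average, and starting fluorescence ratio not unusually high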;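 further: choline stimulus applied at its EC90 after an EC20 pre-addition; B-score computed on integrated fluorescence ratio after choline addition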
CHT allo act = human CHT allosteric activation; AID 488977; Q9GZV3; 310,000 tested, 0.49% active; CHT-expressing cells, membrane potential dye, choline EC20; hits give high values; LV-AA mutant CHT in HEK293 cells; B-score at 10 µM;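 active means initial fluorescence not abnormally high and integrated response B-score, plate-corrected, over 3 SD above library mean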
CHT act confirm = human CHT activation, confirmatory screen; 2,500 tested, 91% active; CHT-expressing cells, membrane potential dye fluorescence (FDSS); % of choline EC20–EC90 response window; HEK293 expressing CHT LV-AA mutant; choline added at its EC20; activation, % at 10 µM; shares compounds with CHT allo act; AID 504833;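 active means primary screen active, with duplicate mean activation above negative control mean plus 3 SD, cut at about 11% in these data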
HEK293 MP dye = activity in parental HEK293 cells lacking CHT. shares compounds with CHT allo act. membrane potential dye fluorescence (FDSS); measured after EC20 choline addition. ratio readout change at 10 µM, hits read low. 2,500 tested, 62% active. AID 623908;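 active means duplicate-averaged ratio beyond 3 SD from buffer wells, up or down, though filed actives are nearly all decreases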
Active calls of the source: *. Hits are enriched below; roughly 2.3% of the tested compounds scored in any of these assays.

Results for CCCCC1CCC(C(=O)NC2CCS(=O)(=O)C2)CC1 (centres undefined) ?
T cell HTS: 162.5; DSG3 Ab inh: 110.5; GPR7 antagonist: -3.4; pCIP destab: -12.8; CHT inh: inactive; CHT allo act: inactive; CHT act confirm: 10.2*; HEK293 MP dye: inactive

How did Cc1[nH]c2ccccc2c1/C=N/Nc1ccc([N+](=O)[O-])cc1 do in these assays?
T cell HTS: 513.8; GPR7 antagonist: 1.3; pCIP destab: -152.6; CHT inh: inactive; CHT allo act: inactive; CHT act confirm: 16.5*; HEK293 MP dye: inactive

Results for Cc1nc(CN(C)C(=O)CC2C(=O)NCCN2Cc2ccc(-c3ccccc3)cc2)cs1 (centres undefined) ?
T cell HTS: 310.8; DSG3 Ab inh: 103.1; GPR7 antagonist: -10.5; pCIP destab: -3.0; CHT inh: inactive; CHT allo act: inactive

Results for COc1ccc(Nc2nc(-c3cccs3)nc3ccccc23)c(OC)c1 ?
T cell HTS: 225.6; DSG3 Ab inh: 103.8; GPR7 antagonist: -0.2; pCIP destab: -8.3; CHT inh: inactive; CHT allo act: 7.99*; CHT act confirm: 9.8*; HEK293 MP dye: inactive

What do the screens show for `Cc1cc(-n2c(C)c3c(C)nnc(C)c3c2C)ccc1N`?
T cell HTS: 271.3; DSG3 Ab inh: 99.1; GPR7 antagonist: -13.0; pCIP destab: -9.6; CHT inh: inactive; CHT allo act: 6.75*; CHT act confirm: 37.7*; HEK293 MP dye: -21.5*

How did COc1ccc(C(=O)NCCC2=CCCCC2)cc1 do in these assays?
T cell HTS: 185.7; DSG3 Ab inh: 100.2; GPR7 antagonist: 5.1; pCIP destab: -14.8; CHT inh: inactive; CHT allo act: inactive

How did COC(=O)CCC(=O)Nc1sc2c(c1C#N)CCCC2 do in these assays?
T cell HTS: 294.8; GPR7 antagonist: 9.5; pCIP destab: 1.4; CHT inh: inactive; CHT allo act: 9.23*; CHT act confirm: 24.8*; HEK293 MP dye: inactive

Results for O=C(NC1CCN(Cc2ccccc2)CC1)c1cc(-c2ccccn2)nc2ccccc12 ?
T cell HTS: 530.8; DSG3 Ab inh: 97.8; GPR7 antagonist: 3.2; pCIP destab: -27.1; CHT inh: inactive; CHT allo act: 7.77*; CHT act confirm: 47.8*; HEK293 MP dye: -58.6*

What do the screens show for `COc1ccc(C(=O)Nc2cc(OC)c(NC(=O)Nc3ccccc3)cc2OC)cc1`?
DSG3 Ab inh: 97.8

What do the screens show for `Nc1nccc(NCCSCc2ccccc2)n1`?
DSG3 Ab inh: 110.2

Results for COC(=O)CN1C(c2cccc(Cl)c2)=Nc2ccc(Cl)cc2C1c1ccccc1 (centres undefined) ?
T cell HTS: 386.0; DSG3 Ab inh: 103.6; GPR7 antagonist: 14.9; pCIP destab: -9.2; CHT inh: inactive; CHT allo act: inactive; CHT act confirm: 29.6*; HEK293 MP dye: inactive

How did Cc1cccn2c(=O)c3cc(C(=O)NCCc4ccccc4)c(=N)n(Cc4ccco4)c3nc12 do in these assays?
T cell HTS: 236.6; DSG3 Ab inh: 111.8; GPR7 antagonist: 19.6; pCIP destab: -7.3; CHT inh: inactive; CHT allo act: inactive

What do the screens show for `CCc1ccc(CCC(=O)N2CCN(S(=O)(=O)c3ccc(Br)cc3)CC2)cc1`?
DSG3 Ab inh: 108.3

Results for COc1ccc(O)c(CN2CCCC(C(=O)Nc3cccc(-n4cccn4)c3)C2)c1 (centres undefined) ?
T cell HTS: 240.4; DSG3 Ab inh: 105.8; GPR7 antagonist: -3.7; pCIP destab: -12.8; CHT inh: inactive; CHT allo act: inactive

Results for O=C(Cc1ccc(NC(=O)C2CCCN(C(=O)C3CCC3)C2)cc1)Nc1cccc(C(=O)N2CCCCC2)c1 (centres undefined) ?
DSG3 Ab inh: 104.5

How did CCC(=O)N(Cc1ccco1)c1nc(-c2ccc(OC)cc2)cs1 do in these assays?
T cell HTS: 366.7; DSG3 Ab inh: 98.1; GPR7 antagonist: -1.3; pCIP destab: -15.3; CHT inh: inactive; CHT allo act: inactive
